Bioassay records (PubChem BioAssay)
Rows were chosen to be rich in hits. Some 9.6% of all compounds tested hit in one or more screens of this group.
TNAP inh hiacc: blocks human TNAP under high phosphate acceptor concentration; inhibition, % at 20 µM; 0.03% of 200,000 active; purified TNAP, CDP-star luminescence, 1 M DEA;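 active = over 50% inhibition of tissue-nonspecific alkaline phosphatase at 20 µM in the single-dose screen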;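 also: plate controls were DMSO wells for no effect and EDTA-quenched wells as full inhibition for full effect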
Target sequence (P05186 whole entry, looked up): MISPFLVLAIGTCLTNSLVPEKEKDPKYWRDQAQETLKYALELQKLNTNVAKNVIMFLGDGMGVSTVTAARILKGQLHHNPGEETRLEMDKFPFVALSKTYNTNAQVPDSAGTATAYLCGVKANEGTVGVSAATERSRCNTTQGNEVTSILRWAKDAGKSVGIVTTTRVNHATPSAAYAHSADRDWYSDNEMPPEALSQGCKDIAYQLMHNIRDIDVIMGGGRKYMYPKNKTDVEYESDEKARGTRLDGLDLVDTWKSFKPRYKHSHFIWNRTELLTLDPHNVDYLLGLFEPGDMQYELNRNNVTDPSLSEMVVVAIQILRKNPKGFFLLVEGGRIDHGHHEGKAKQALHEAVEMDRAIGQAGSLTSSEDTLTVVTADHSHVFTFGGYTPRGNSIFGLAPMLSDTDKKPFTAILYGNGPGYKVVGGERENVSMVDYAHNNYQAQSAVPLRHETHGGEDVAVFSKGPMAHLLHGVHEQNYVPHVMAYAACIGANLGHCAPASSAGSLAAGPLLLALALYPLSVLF
TNAP act hi DEA: increases human TNAP activity under high phosphate acceptor concentration. purified TNAP, CDP-star luminescence, 1 M DEA, 30 min; active compounds read high; 0 = EDTA background, 1 = DMSO-only activity. activation factor at 20 µM. 200,000 tested, under 10 active;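 active = activation factor at least 2 at 20 µM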
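Dosing: 20 µM single point. System: human TNAP. Amount: TNAP 1/800 final. Incubation: 30 min, room temperature. Read-out: TNAP activation factor scaled between EDTA and DMSO control wells. Signal: luminescence from CDP-star hydrolysis. Medium: 1 M DEA, pH 9.8, Mg2+, Zn2+. Control set: EDTA negative control, DMSO positive control.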
bCat KO growth: beta-catenin-lacking colon tumor cell growth suppression; HCT116 beta-catenin knockout viability, CellTiter-Glo, 60 h; active compounds read low; viability, % at 10 µM; 1.5% of 140,000 active;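 active = viability at or under a set limit, the compound median less 4 SD, cut at about 6% in these data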;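 also: 0% = Hyamine 1622 control at 20 µM and 100% = untreated cell control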
TNAP inh noacc: TNAP (human) inhibition, acceptor-free conditions. P05186. purified TNAP, CDP-star luminescence, 30 min. inhibition, % at 20 µM. 0.26% of 200,000 active. AID 1012;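 active = tissue-nonspecific alkaline phosphatase inhibition above about 50% at 20 µM in the single-dose screen, limit read from the data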;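 also: 0% = DMSO negative control and 100% = EDTA positive control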
Lmaj promast: Leishmania major promastigote growth inhibition | 9% of 200,000 active | inhibition, % at 10 µM | Leishmania major promastigotes, resazurin fluorescence viability; in the data active = inhibition above about 50%;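 also: promastigotes grown with compound for 44 hours at 28 °C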
HCT116 PTEN-null: growth suppressors of cells with PTEN tumor suppressor deletion; HCT116 PTEN-null viability, CellTiter-Glo, 60 h; active compounds read low; viability, % at 10 µM; 1.2% of 140,000 active; AID 827;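 active = viability at or below a set limit, 4 SD under the median of all tested compounds, cut at about 3.7% in these data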;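 also: PTEN knockout HCT116 line with beta catenin targeted HCT116 as companion control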
An asterisk follows results filed as active; / = not tested or not shown.

SMILES	TNAP inh hiacc	TNAP act hi DEA	bCat KO growth	TNAP inh noacc	Lmaj promast	HCT116 PTEN-null
COc1ccccc1N(C)S(=O)(=O)c1ccc(C(=O)NCC(C)C)cc1	-6.4	1.1	98.0	-7.2	92.5*	100.9
O=C(COc1ccccc1Cl)Nc1ccc(CN2CCCCC2)cc1	-4.2	1	/	-5.0	5.3	/
Clc1ncnc2scc(-c3ccccc3)c12	-2.5	1	86.8	-4.5	4.6	83.2
COc1ccc(S(=O)(=O)Nc2ccccc2OC)cc1NC(=O)CC1CC2CCC1C2 (stereo not given)	-1.1	1	55.3	-11.5	100.3*	62.9
O=C(NCc1ccc(F)cc1)c1ccc(S(=O)(=O)Nc2cccc(C(F)(F)F)c2)cc1	-0.9	1	81.6	9.2	66.5*	76.2
CCN1CCCC1CN(Cc1cc2ccc(C)cc2[nH]c1=O)C(=S)Nc1ccc(F)cc1 (stereo not given)	-3.0	1	/	-6.3	46.2	/
C/C(CC(C)(C)c1ccccc1)=N\NS(=O)(=O)c1ccccc1	-3.8	1	/	-10.5	-6.7	/
O=S(=O)(NCC(c1ccco1)N1CCN(c2ccc(F)cc2)CC1)c1ccc(F)cc1 (stereo not given)	-8.4	1.1	91.0	2.8	75.4*	91.5
COc1ccc2ccccc2c1/C=N/O	-0.8	1	94.4	-7.7	9.5	92.7
O=C(c1nn2c(C(F)(F)F)cc(-c3cccs3)nc2c1Br)N1CCCc2ccccc21	2.5	1	59.4	-8.9	69.5*	59.1
COc1cccc(NC(=O)c2ccc(NCCCN3CC(C)CC(C)C3)c([N+](=O)[O-])c2)c1 (stereo not given)	1.9	1	/	-8.5	-3.7	/
CCOc1cc(C(=O)OCC(=O)Nc2c(C)cccc2C)ccc1OCC(=O)N1CCOCC1	-2.3	1	100.9	-15.6	-6.6	109.3
CCCc1cc(NCC2CCCO2)n2c(nc3ccccc32)c1C#N (stereo not given)	-13.0	1.1	88.6	-23.0	77.6*	84.6
C=CCC(=O)OCC(=O)Nc1ccc(Cl)cn1	-4.2	1	93.9	-11.3	-0.6	94.1
CCNC(=O)COc1cccc(C(=O)NCc2ccccc2)c1	-1.1	1	95.6	-17.7	51.0*	96.8
COC(=O)Nc1ccc(S(=O)(=O)N2CCCc3ccccc32)cc1	0.9	1	13.8	-8.4	41.6	15.0
Cc1ccc(NC(=S)N(CCN(C)C)Cc2cc3cccc(C)c3[nH]c2=O)cc1	-8.5	1.1	60.5	-5.9	26.6	62.6
OCC1(Cc2ccccc2)CCN(C2CCN(c3ccc(F)c(F)c3)CC2)CC1	1.6	1	/	-1.9	98.1*	/
O=C(C(=O)N1CCN(c2cccc(Cl)c2)CC1)N1CCCCC1	-1.0	1	/	-4.6	6.0	/
CCOC(=O)Cn1nnnc1CN(CCc1ccccc1)Cc1cc2cc(CC)ccc2[nH]c1=O	-6.2	1.1	76.1	2.2	17.8	82.3
O=C(N/N=C/c1cccc(Oc2ccccc2)c1)c1ccccc1Br	-0.3	1	51.9	-3.8	95.5*	54.8
COc1ccc(-c2[nH]ncc2CN2CCCCCCC2)c(OC)c1	-9.0	1.1	/	-1.5	6.8	/
O=C(NC(=S)Nc1ccc(N2CCCCC2)cc1)c1cccs1	-0.9	1	80.9	9.1	-6.5	87.5
CCC(C)NCCOCCOc1ccc(C)cc1OC (stereo not given)	-3.0	1	95.7	-10.2	40.5	93.5
CN(Cc1ccccc1)CC(O)COc1ccc(CNCc2ccc(Cl)s2)cc1 (stereo not given)	0.1	1	/	-3.3	98.1*	/
SMILES	TNAP inh hiacc	TNAP act hi DEA	bCat KO growth	TNAP inh noacc	Lmaj promast	HCT116 PTEN-null
CC1CCN(C(=O)COC(=O)c2ccc3c(c2)OCO3)CC1	-6.3	1.1	/	-1.8	-0.8	/
CCn1cc(C(=O)NCc2ccc3c(c2)OCO3)c(=O)c2cc(F)c(N3CCN(C)CC3)cc21	-5.0	1.1	2.5*	-8.3	79.1*	2.3*
Cc1sc(NC(=O)c2ccco2)c(C(c2cccnc2)N2CCC(C)CC2)c1C (stereo not given)	-8.0	1.1	14.6	0.5	91.4*	28.4
O=C(NCC(c1cccnc1)N1CCN(c2ccccc2)CC1)C1CCCCC1 (stereo not given)	-3.1	1	89.5	-3.0	74.1*	73.4
O=C(CSc1cccc[n+]1[O-])C12CC3CC(CC(C3)C1)C2	-2.3	1	/	-15.0	-7.1	/
CCOc1ccc(CN2CCN(C/C=C/c3ccc(OC)cc3)CC2CCO)cc1 (stereo not given)	-3.4	1	/	-5.0	23.2	/
Cc1ccc(-c2cc(C(F)(F)F)n3ncc(C(=O)N4CCCc5ccccc54)c3n2)cc1	-6.6	1.1	88.5	-12.2	-5.3	98.6
Cc1nn(Cc2cccc(C(=O)NC34CC5CC(CC(C5)C3)C4)c2)c(C)c1Br	-5.1	1.1	76.7	-9.5	54.0*	79.3
COc1ccc(Cl)cc1C(=O)Nc1ccc(NC(=O)c2ccco2)cc1	-3.0	1	79.5	-8.5	-5.0	86.9
COc1ccccc1C(=O)Nc1ccc(S(=O)(=O)N2CCc3ccccc32)cc1	-6.0	1.1	82.8	-13.7	79.8*	79.4
COc1cc(/C=N/Nc2nc(Nc3ccccc3)nc(N3CCCCC3)n2)ccc1OCC(=O)O	-1.0	1	/	-10.0	-11.3	/
O=C1CN(C(=O)/C=C/c2ccco2)c2ccccc2N1	-5.2	1.1	/	0.4	-1.7	/
COC1=C/C(=C/c2c(N)n3nc(-c4ccc(C)cc4)sc3nc2=O)C=CC1=O	27.6	0.7	/	25.4	73.6*	/
O=C(NC1CCCCC1)C(c1ccc(F)cc1)N(Cc1ccco1)C(=O)c1ccccn1 (stereo not given)	-4.4	1	/	-10.6	-2.3	/
c1ccc(C(c2nnnn2C2CCCC2)N2CCN(c3nc4ccccc4s3)CC2)cc1 (stereo not given)	-7.8	1.1	80.4	-18.5	95.0*	83.9
O=C(Oc1ccc2c(c1)OCO2)c1cc2c(s1)CCC2	0.9	1	2.6*	-6.9	-5.0	2.1*
O=c1c2ccccc2cnn1-c1nc2ccccc2[nH]1	-1.1	1	/	-15.7	-3.9	/
Cc1ccc(C)c(S(=O)(=O)c2c(N)n(/N=C/c3ccco3)c3nc4ccccc4nc23)c1	-0.5	1	77.0	-8.6	93.9*	70.5
O[C@H]1COC2C1OC[C@@H]2O (stereo not given in full)	4.5	1	98.2	-1.9	-4.5	106.1
COCCCNCCOCCOc1ccccc1-c1ccccc1	-1.3	1	64.8	-11.7	48.7	74.6
COc1ccc(S(=O)(=O)N2CCC(C(=O)N3CCc4ccccc4C3)CC2)cc1Cl	-0.4	1	96.3	-13.1	96.4*	78.6
O=C(CN1C(=O)NC2(CCCCCCC2)C1=O)NCc1cccs1	-1.3	1	96.3	-9.3	-2.3	89.4
CCCCCNCc1cccc(Br)c1	-1.4	1	88.4	-5.1	74.5*	85.8
O=c1[nH]c(=O)n(Cc2ccccc2)c2nc(-c3ccc(Oc4ccc(F)cc4)c([N+](=O)[O-])c3)n(CCO)c12	0.9	1	0.8*	-7.0	21.6	1.1*
O=S(=O)(/C=C/c1ccccc1)N1CCN(Cc2ccccc2)CC1	0.3	1	/	-10.3	77.7*	/
